# Laboratory results taken from PubChem BioAssay AID602212 (Southern Research Specialized Biocontainment Screening …, 2012).
# Calls of active or inactive are those of the source.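 How the source made its calls: active means inhibition of 30% or more at any tested concentration; inactive means the rest.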
# Test system: M18 aspartyl aminopeptidase (Plasmodium falciparum 3D7)
# Assay: PfM18AAP enzyme inhibitors, dose response, counter-screen for PfM1 aminopeptidase inhibitor project, biochemical, QFRET fluorogenic substrate, set 2 (AID 602212)
# Conditions: recombinant PfM18AAP, H-Glu-NHMec fluorogenic cleavage; series mostly up to 100 µM; inhibition: at the top concentration
# Method in brief: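 system = recombinant PfM18AAP enzyme | also added = 0.1 mM H-Glu-NHMec substrate | doses = twofold series, 100–0.2 µM | times = Enzyme–substrate reaction with compound, 90 min, room temperature | detection = released NHMec fluorescence, excitation 370 nm, emission 460 nm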
row,SMILES,inhibition
1,O=C(NCc1ccccc1)C1CCN(S(=O)(=O)c2ccc(Br)s2)CC1,21.7% (inactive)
2,O=C(NCc1ccc(F)cc1)C1CCN(S(=O)(=O)c2ccc(Br)s2)CC1,14.8% (inactive)
3,CC[C@H](C)[C@H](NS(=O)(=O)c1ccc(Br)s1)C(=O)NCc1ccc(Cl)cc1,2.95% (inactive)
4,CC[C@H](C)[C@H](NC(=O)c1ccc(C(C)(C)C)cc1)C(=O)NCc1ccc2c(c1)OCO2,20.4% (inactive)
5,CC[C@H](C)[C@H](NS(=O)(=O)c1ccc(Br)s1)C(=O)NCc1ccc2c(c1)OCO2,3.45% (inactive)
6,O=C(NCc1ccc2c(c1)OCO2)C1CCN(S(=O)(=O)c2ccc(Br)s2)CC1,14.1% (inactive)
7,O=C(NCc1ccc(Cl)cc1)C1CCN(S(=O)(=O)c2ccc(Br)s2)CC1,1.76% (inactive)
8,CC[C@H](C)[C@H](NC(=O)c1ccc(C(C)(C)C)cc1)C(=O)NCc1ccc(Cl)cc1,-35.7% (inactive)
